The list is not random: actives were taken first. Their share in the collection is about 5.1%.
STAT1 act – STAT1 signaling activation; AID 932; 2.6% of 200,000 active; NIH 3T3 STAT1-luciferase reporter, IFN-gamma, luminescence; 100% = IFN-gamma alone, no compound; activation (% of control), % at 5.5 µM;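 active means activation above the screen-wide mean activation plus 3 SD, cut at about 130% in these data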
STAT3 inh – reduces IL-6 driven STAT3 reporter signal. U3A cells, IL-6 STAT3-luciferase reporter, luminescence; host cell line lacks STAT1. inhibition, % at 5.5 µM. 0.89% of 190,000 active. AID 862;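 active means inhibition above the mean inhibition across all screened compounds plus 3 SD, cut at about 44% in these data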
APP 5'UTR act – activates APP 5'UTR luciferase reporter; 1% of 190,000 active; activation, % at 2 µM; SH-SY5Y APP 5'UTR luciferase reporter, luminescence; zero percent = DMSO vehicle wells;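 active means activation above a set limit, based on mean plus 3 SD of controls, cut at about 140% in these data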
STAT3 activator – STAT3 signaling activation; U3A cells, IL-6 STAT3-luciferase reporter, luminescence; 100% = signal with IL-6 EC80 alone; activation (% of control), % at 5.6 µM; 0.91% of 190,000 active;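 active means activation above the screen-wide mean of compound activation plus 3 SD, cut at about 130% in these data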
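system = STAT3-luciferase reporter U3A cells | reagent = IL-6 stimulus at 33 ng/mL final | timing = 1 h compound pre-exposure, 6 h IL-6 stimulation, 37 °C | measured by = luminescence | evaluation = % activation versus median of IL-6-stimulated wells | control set = IL-6-only wells as 100% reference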
STAT1 inh – STAT1 signaling inhibition | inhibition, % at 5.5 µM | AID 920 | NIH 3T3 STAT1-luciferase reporter, IFN-gamma, luminescence | 0.35% of 200,000 active;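 active means inhibition above a set limit, the mean inhibition across all tested compounds plus 3 SD, cut at about 34% in these data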
NF-kB neuron act – NF-kB expression increase, human neuronal cells | NF-kB reporter expression; stronger effect = higher value | fold change at 12.5 µM | AID 1239 | 1.6% of 190,000 active; in the data active means fold change above about 3.3
A number is an active result; 0 = inactive; - = not tested or not shown.

SMILES	STAT1 act	STAT3 inh	APP 5'UTR act	STAT3 activator	STAT1 inh	NF-kB neuron act
COc1ccc(CC(=O)Nc2cccc(-c3nnc(-c4ccccc4)o3)c2)cc1OC	0	0	0	0	0	0
N#C/C(=N\Nc1ccc(Br)cc1)C(=N)N1CCOCC1	146	0	0	0	0	0
Cc1cc(C(=O)CSc2nc3ccccc3o2)c(C)n1C1CC1	136	0	0	0	0	0
Cc1ccc(NC(=O)c2oc3ccccc3c2NC(=O)C2CCCO2)cc1C (centres undefined)	0	0	176	0	0	-
C/C(=N\Nc1cccc(C(=O)O)c1)c1ccc(Cl)s1	135	0	0	0	0	0
CC(=NC1CCCCC1)C1=C(O)c2ccccc2C1=O	148	0	0	0	0	-
Fc1ccc(F)c(C2=NNC(=Nc3ccccc3F)SC2)c1	143	0	0	0	0	5.1
S=C(c1ccc(-c2ccccc2Cl)o1)N1CCCCC1	141	0	0	0	0	0
Fc1ccc(Nc2ccc(-c3ccc(F)cc3)nn2)cc1	139	0	0	0	0	0
Cc1ccc(O)c(CC(C)C)n1	0	0	0	0	0	0
Cc1ccc(C)c(C(=O)CSc2nc3ccccc3c(=O)[nH]2)c1	0	0	0	0	0	0
CCOC(=O)c1[nH]cnc1C(=O)Nc1ccc(Cl)cc1	0	0	0	0	0	0
CCCCn1nnnc1SCC(=O)c1ccc(C)c(C)c1	0	0	0	0	0	0
CCCCOc1ccc(-c2[nH]ncc2C=O)cc1	135	0	0	0	0	0
Cn1cc(/C=N\NC(=O)C2COc3ccccc3O2)c2ccccc21 (centres undefined)	0	0	0	0	0	0
COc1ccc2c(c1)CC/C2=N\NC(=O)c1ccccc1	129.6	0	0	0	0	0
COc1ccc2cc(C(=O)NCc3ccco3)c(=O)oc2c1	0	0	0	0	0	3.9
COc1ccc(CNC(C)C2COc3ccccc3O2)c(OC)c1 (centres undefined)	0	0	0	0	0	0
C=CCOc1c(CNc2cccc(C(=O)O)c2)cccc1OCC	0	0	0	0	0	0
CCCOc1ccc(CC(=O)NNC(=S)Nc2ccccc2)cc1Br	0	0	0	0	0	3.3
C/C(=N\Nc1ccc(C(F)(F)F)cn1)c1ccncc1	134	0	0	0	0	0
O=C(CSc1ccccn1)N/N=C/C=C/c1ccccc1	0	0	0	0	0	0
Fc1ccc(CNn2cnnc2SCc2ccc(F)cc2)cc1	0	0	0	0	0	0
Cc1ccc(Cn2ncc3c(N4CCN(C)CC4)ncnc32)cc1	0	0	0	0	0	0
CC(=O)Nc1ccc2ccccc2c1	0	0	0	0	0	0
SMILES	STAT1 act	STAT3 inh	APP 5'UTR act	STAT3 activator	STAT1 inh	NF-kB neuron act
COc1ccc(N2CCN(c3cc(C)c4ccccc4n3)CC2)cc1	0	0	0	0	0	0
Cc1ccc(NC(=O)CCCc2ccccc2)nc1	137.6	0	0	0	0	0
Cc1ccccc1C(=O)O/N=C(\N)c1ccncc1	133.1	0	0	0	0	0
C=CCSc1nnnn1-c1ccc(OC)cc1	0	0	0	0	0	0
Cc1cccc(N2CC(=O)N(c3cccc(C)c3)CC2=O)c1	0	0	0	0	0	0
COc1ccc(-n2c(C)cc(-c3cn4cccc(C)c4n3)c2C)cc1	0	0	0	0	0	0
Cc1nn(-c2ccccc2)c(Cl)c1/C=N/NC(=O)c1ccc(NS(=O)(=O)c2cccs2)cc1	137	0	0	0	0	0
CCc1nc(OCC(=O)c2ccccc2)c(C#N)c2c1COC(C)(C)C2	0	0	0	0	0	0
O=C(NCCCC(=O)N1CCOCC1)c1cccnc1	0	0	0	0	0	0
O=C1CC(N(CCc2ccccc2)C(=S)Nc2ccccc2)C(=O)N1c1ccccc1 (centres undefined)	0	0	0	0	0	0
O=C1c2cccc(Cl)c2C(=O)c2c1cccc2N1CCCC1	0	0	0	137.0	0	-
Cc1cc(S(=O)(=O)N2CCOCC2)ccc1F	0	0	0	0	0	4.4
COc1ccc(NC(=O)c2ccc3nccnc3c2)cc1	131	0	0	0	0	0
O=[N+]([O-])c1nn(-c2ccc3c(c2)OCCO3)n(O)c1=NCc1ccccc1Cl	146.5	0	0	0	0	0
O=C(CCN1C(=O)c2ccccc2C1=O)N1CCOCC1	0	0	0	0	0	0
Cc1ccc(-c2cn3nc(C)c(C)nc3n2)cc1	0	0	0	0	0	4.7
COc1ccccc1-n1cnc2sc(-c3ccccc3)cc2c1=O	0	0	0	0	0	0
COc1cc(/C=N/O)ccc1OCc1ccc(C(=O)O)cc1	0	111	0	0	93	3.4
CCOC(=O)c1cc(-c2ccc(OC)cc2)n(CCC(=O)NC2CCN(Cc3ccccc3)CC2)c1C	0	0	0	0	0	0
O=C(COc1ccccc1Cl)c1ccc2c(c1)CCCC2	0	0	0	0	0	0
CC(C)N(c1ccccc1)c1ccc(NC(=S)NCCN(C)C)cc1	0	0	0	0	0	0
Fc1ccc(-c2ccc(Nc3cccc(F)c3)nn2)cc1	144	0	0	0	0	0
Cc1ccc(NC(=O)Nc2c(C)n(C)n(-c3ccccc3)c2=O)cc1C	0	0	0	0	0	0
O=C(COc1ccc([N+](=O)[O-])cc1)Nc1ccncc1	0	0	0	0	0	0
COc1ccc(/C=N/NS(=O)(=O)c2ccc(C)cc2)cc1OC(=O)c1ccccc1	0	0	0	0	0	0
SMILES	STAT1 act	STAT3 inh	APP 5'UTR act	STAT3 activator	STAT1 inh	NF-kB neuron act
CC(=O)Nc1cc(C(=O)OCC(=O)c2ccc(C)cc2)ccc1C	143	0	0	0	0	3.9
Cc1ccc(-n2cc(C(=O)c3ccc(F)cc3)nn2)cc1Cl	139	0	0	0	0	0
COc1ccc(C(=O)Nc2scc(-c3ccc(Cl)cc3Cl)c2C(N)=O)cc1	148	0	0	0	0	0
CCCN(C(=O)c1ccco1)c1nnc(-c2cccc(C)c2)s1	0	0	0	0	0	0
CC(=O)N=c1sc2ccccc2n1C	0	0	0	0	0	0
Cc1ccc(N/C(N)=N/c2nc(C)cc(N3CCCCC3)n2)c(C)c1	0	0	0	0	36	0
CC(C)(C)n1ncc2c(=O)n(CC(=O)c3ccc(Cl)cc3)cnc21	154	0	0	0	0	0
COc1ccc(C(=O)Nc2ccc3nc(C)sc3c2)cc1OC	0	0	0	0	0	0
Clc1ccccc1N=C1NN=C(c2cccs2)CS1	143	0	183	0	0	4.3
Cc1ccc(C(=O)N/C(=C\c2ccccc2)C(=O)NCC2CCCO2)cc1 (centres undefined)	0	0	0	0	0	0
COc1cccc(NS(=O)(=O)c2ccc(OC)c(OC)c2)c1	0	0	0	0	0	0
c1ccn(-c2ccc(-c3ccn[nH]3)cc2)c1	143	0	0	0	0	0
C=CCSc1n[nH]c(-c2ccc(OCCCC)cc2)n1	0	0	0	0	0	0

High-throughput results: PubChem BioAssay, several laboratories
